Experiment [1] deals with MGC-803. Put plainly: Induction of ROS generation in human MGC-803 cells at 3 uM incubated for 24 hrs by DCFH-DA staining based flow cytometry analysis (reference value: 1.4%). Format: functional.
The subject of experiment [2] is MGC-803. Put plainly: Induction of ROS generation in human MGC-803 cells at 1 uM incubated for 24 hrs by DCFH-DA staining based flow cytometry analysis (reference value: 1.4%). Format: functional.
Experiment [3] relates to MGC-803. As to the kind of experiment: Induction of ROS generation in human MGC-803 cells at 0.3 uM incubated for 24 hrs by DCFH-DA staining based flow cytometry analysis (reference value: 1.4%). Format: functional.
The target of a further experiment is Cullin-1 (Homo sapiens) (UniProt Q13616). As to the kind of experiment: Inhibition of cullin1 neddylation in UBC/DCN1 overactivated human MGC-803 cells at 0.3 to 10 uM incubated for 24 hrs by Western blot analysis. Format: cell-based. The settings on record: dose 0.3-10 µM. Put shortly: (§1)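 Cells in 6-well plates were exposed to compound for 24 h. MGC-803 were grown in DMEM and KYSE70 in RPMI 1640, both with 10% FBS at 37 °C and 5% CO2. Lysates were made in RIPA with protease inhibitors and quantified by BCA. 30 μg protein was run on 8% SDS-PAGE and blotted to nitrocellulose. Primary antibodies were applied overnight at 4 °C, then HRP secondaries, with ECL and film detection. GAPDH was the loading control. Run three times.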

The test system of experiment [4] is MGC-803. As to the kind of experiment: Inhibition of cullin3 neddylation in UBC/DCN1 overactivated human MGC-803 cells at 0.3 to 10 uM incubated for 24 hrs by Western blot analysis. Format: cell-based. The settings on record: dose 0.3-10 µM. Put shortly: as §1
A further experiment addresses T1, Cullin-5 (Homo sapiens) (UniProt Q93034).
T1 sequence (whole entry): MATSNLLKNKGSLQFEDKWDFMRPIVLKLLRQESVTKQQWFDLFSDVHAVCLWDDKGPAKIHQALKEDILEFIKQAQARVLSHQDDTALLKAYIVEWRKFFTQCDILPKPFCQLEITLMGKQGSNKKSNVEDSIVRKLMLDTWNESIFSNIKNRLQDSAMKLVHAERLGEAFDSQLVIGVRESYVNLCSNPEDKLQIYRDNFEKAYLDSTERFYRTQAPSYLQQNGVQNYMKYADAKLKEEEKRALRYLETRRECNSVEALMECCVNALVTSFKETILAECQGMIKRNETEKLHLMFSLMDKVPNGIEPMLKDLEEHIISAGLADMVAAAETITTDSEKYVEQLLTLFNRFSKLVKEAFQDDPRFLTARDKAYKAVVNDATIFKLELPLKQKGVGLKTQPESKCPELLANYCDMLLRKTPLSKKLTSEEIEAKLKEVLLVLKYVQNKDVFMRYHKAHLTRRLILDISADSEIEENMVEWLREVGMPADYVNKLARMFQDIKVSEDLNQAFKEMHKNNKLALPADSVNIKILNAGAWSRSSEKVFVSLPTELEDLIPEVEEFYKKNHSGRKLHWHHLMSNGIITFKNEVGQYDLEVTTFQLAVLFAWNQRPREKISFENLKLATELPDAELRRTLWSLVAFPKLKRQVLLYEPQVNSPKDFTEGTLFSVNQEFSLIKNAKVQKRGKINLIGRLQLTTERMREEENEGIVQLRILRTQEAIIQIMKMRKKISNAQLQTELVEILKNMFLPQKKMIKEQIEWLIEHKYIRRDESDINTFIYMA
Put plainly: Inhibition of cullin5 neddylation in UBC/DCN1 overactivated human MGC-803 cells at 0.3 to 10 uM incubated for 24 hrs by Western blot analysis. Format: cell-based. The conditions noted are these: dose 0.3-10 µM. Summed up: as §1

In the next experiment the target is Cullin-4B (Homo sapiens) (UniProt Q13620). As to the kind of experiment: Inhibition of cullin4B neddylation in UBC/DCN1 overactivated human MGC-803 cells at 0.3 to 10 uM incubated for 24 hrs by Western blot analysis. Type of experiment: cell-based. The conditions noted are these: dose 0.3-10 µM. Summed up:
as §1

The next experiment concerns the target Cullin-4A (Homo sapiens) (UniProt Q13619). As to the kind of experiment: Inhibition of cullin4A neddylation in UBC/DCN1 overactivated human MGC-803 cells at 0.3 to 10 uM incubated for 24 hrs by Western blot analysis. Type of experiment: cell-based. The settings on record: dose 0.3-10 µM. Summed up: as §1
For experiment [5], the system named is MGC-803. As to the kind of experiment: Inhibition of cullin2 neddylation in UBC/DCN1 overactivated human MGC-803 cells at 0.3 to 10 uM incubated for 24 hrs by Western blot analysis. Format: cell-based. The conditions noted are these: dose 0.3-10 µM. Put shortly:
as §1

Experiment [6] deals with DCN1-like protein 1/NEDD8-conjugating enzyme Ubc12 (Homo sapiens, UniProt Q96GG9). Put plainly: Inhibition of GST-tagged DCN1 PONY domain (unknown origin)/human N-terminal acetylated UBC12 (1 to 12 residues) protein-protein interaction incubated for 1 hr by HTRF analysis. Type of experiment: protein assay.

The source of these data is ChEMBL document CHEMBL5260843 (J Med Chem, 2019).

Structures are written as SMILES. Active and inactive are the calls of the source. No cut-off for these calls is given here.

Chain of Cullin-1 (Homo sapiens) (Q13616 whole entry): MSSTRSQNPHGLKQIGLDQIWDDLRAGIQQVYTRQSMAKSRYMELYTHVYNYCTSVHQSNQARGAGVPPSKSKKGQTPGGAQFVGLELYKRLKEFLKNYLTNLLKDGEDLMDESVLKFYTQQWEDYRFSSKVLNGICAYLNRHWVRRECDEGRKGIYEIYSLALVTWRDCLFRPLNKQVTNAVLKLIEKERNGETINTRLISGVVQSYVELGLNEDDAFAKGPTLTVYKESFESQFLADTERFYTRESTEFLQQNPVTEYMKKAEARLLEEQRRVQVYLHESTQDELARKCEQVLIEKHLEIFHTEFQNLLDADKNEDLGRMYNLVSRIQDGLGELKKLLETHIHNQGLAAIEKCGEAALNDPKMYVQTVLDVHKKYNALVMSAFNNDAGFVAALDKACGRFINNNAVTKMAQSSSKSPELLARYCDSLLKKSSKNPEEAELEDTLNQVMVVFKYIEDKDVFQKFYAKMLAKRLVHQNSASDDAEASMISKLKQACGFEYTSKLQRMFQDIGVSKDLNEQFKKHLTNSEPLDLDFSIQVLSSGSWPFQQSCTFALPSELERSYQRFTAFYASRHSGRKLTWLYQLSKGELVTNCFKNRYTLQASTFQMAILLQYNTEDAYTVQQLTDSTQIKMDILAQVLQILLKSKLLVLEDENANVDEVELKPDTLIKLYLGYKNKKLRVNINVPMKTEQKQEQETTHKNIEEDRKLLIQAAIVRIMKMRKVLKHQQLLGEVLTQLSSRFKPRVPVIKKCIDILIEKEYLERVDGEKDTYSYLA
Chain of Cullin-4B (Homo sapiens) (Q13620 whole entry): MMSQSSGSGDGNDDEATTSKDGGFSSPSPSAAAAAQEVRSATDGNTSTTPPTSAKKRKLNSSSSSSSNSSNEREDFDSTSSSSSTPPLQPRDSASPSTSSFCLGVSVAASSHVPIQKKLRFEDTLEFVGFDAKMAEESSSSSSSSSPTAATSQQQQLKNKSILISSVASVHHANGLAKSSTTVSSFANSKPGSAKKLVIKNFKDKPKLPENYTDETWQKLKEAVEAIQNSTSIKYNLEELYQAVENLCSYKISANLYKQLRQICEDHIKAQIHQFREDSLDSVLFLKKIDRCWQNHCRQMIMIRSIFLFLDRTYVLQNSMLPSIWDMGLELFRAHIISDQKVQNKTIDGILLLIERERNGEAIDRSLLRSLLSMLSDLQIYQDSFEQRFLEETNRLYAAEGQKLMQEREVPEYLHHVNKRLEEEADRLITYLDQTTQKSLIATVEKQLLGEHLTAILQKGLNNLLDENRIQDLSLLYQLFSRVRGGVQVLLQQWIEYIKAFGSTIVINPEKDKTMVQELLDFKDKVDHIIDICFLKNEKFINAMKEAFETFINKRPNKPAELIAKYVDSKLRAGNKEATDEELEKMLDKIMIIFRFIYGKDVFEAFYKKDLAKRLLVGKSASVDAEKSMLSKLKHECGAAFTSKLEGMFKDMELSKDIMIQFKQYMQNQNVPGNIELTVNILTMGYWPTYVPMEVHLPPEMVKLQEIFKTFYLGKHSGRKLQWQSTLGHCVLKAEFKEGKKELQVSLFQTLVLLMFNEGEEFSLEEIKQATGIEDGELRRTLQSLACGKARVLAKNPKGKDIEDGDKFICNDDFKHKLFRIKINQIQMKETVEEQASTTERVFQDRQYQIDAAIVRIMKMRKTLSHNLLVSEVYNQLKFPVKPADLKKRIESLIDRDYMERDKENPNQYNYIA
Chain of DCN1-like protein 1/NEDD8-conjugating enzyme Ubc12 (Q96GG9 whole entry, the tested form may be a part): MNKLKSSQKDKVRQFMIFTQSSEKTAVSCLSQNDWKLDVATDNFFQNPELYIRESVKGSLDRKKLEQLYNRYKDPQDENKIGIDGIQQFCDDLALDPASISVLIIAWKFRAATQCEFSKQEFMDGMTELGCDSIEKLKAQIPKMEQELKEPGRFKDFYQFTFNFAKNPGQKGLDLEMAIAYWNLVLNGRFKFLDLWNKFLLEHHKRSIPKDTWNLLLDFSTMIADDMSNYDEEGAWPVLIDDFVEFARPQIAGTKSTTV
Chain of DCN1-like protein 1/NEDD8-conjugating enzyme Ubc12 (P61081 whole entry, further chain, the tested form may be a part): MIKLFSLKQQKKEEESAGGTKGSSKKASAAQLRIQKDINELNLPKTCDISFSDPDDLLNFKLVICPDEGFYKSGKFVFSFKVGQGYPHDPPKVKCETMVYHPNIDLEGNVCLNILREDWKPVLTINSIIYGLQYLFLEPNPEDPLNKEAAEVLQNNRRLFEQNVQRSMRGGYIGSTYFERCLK
Chain of Cullin-4A (Homo sapiens) (Q13619 whole entry): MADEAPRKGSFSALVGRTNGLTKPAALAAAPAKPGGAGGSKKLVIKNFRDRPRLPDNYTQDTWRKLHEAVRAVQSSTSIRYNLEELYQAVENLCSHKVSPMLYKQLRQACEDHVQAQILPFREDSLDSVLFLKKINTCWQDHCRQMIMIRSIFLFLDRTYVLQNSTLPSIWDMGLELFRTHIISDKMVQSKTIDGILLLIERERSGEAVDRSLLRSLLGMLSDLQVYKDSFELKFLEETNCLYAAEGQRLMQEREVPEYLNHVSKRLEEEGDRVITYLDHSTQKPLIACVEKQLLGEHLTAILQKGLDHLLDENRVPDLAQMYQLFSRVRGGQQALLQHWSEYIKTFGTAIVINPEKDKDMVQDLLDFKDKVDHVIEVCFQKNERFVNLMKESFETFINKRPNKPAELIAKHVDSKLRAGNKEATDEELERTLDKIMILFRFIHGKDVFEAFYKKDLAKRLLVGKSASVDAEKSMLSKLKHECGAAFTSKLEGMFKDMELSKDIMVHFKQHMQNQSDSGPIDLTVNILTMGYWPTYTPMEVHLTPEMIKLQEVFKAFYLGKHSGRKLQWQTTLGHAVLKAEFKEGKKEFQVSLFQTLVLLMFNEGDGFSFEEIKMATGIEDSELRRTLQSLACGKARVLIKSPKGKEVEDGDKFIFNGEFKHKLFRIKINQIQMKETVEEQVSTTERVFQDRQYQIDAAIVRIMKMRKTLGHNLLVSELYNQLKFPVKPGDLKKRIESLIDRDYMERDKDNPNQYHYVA

Consider `CCCCCc1c(C)nc2nc(SCc3ccc(Cl)cc3)nn2c1Sc1nnnn1CCN(C)C.Cl`, for which the Activity in the experiment with MGC-803 [1] stood at 0.7%; in the experiment on MGC-803 [2], 2.6%; in the experiment with MGC-803 [3], 2.5%. For the same compound, the inhibition result on Cullin-1 (Homo sapiens), in the experiment on MGC-803 [4], on Cullin-5 (Homo sapiens), on Cullin-4B (Homo sapiens), on Cullin-4A (Homo sapiens) and in the experiment with MGC-803 [5] was “inactive” throughout. In experiment [6], this compound returned an IC50 of over 50 µM.
